Sampled rows, rich in hits. Any-hit rate of the full collection: about 4.9%.
NF-kB neuron act – compounds increasing NF-kB expression in human neuronal cells. NF-kB reporter expression; stronger effect = higher value. fold change at 12.5 µM. hit rate 1.6% among 190,000; in the data active = fold change above about 3.3
STAT1 act – increases IFN-gamma driven STAT1 reporter signal | NIH 3T3 STAT1-luciferase reporter, luminescence; 100% = IFN-gamma alone, no compound | activation (% of control), % at 5.5 µM | hit rate 2.6% among 200,000 | AID 932;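 active = activation above the screen-wide mean activation plus 3 SD, cut at about 130% in these data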;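 note: raw ratio to IFN-gamma control signal so 100% means no change and 0% no light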
STAT3 inh-1 – inhibitors of IL-6 induced STAT3 signaling; inhibition, % at 5.5 µM; hit rate 0.89% among 190,000; AID 862; U3A cells, IL-6 STAT3-luciferase reporter, luminescence; host cell line lacks STAT1;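 active = inhibition above the mean inhibition across all screened compounds plus 3 SD, cut at about 44% in these data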;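 note: 0% = DMSO only wells and 100% = 100 µM nifuroxazide control wells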
STAT3 act – STAT3 signaling activation; U3A cells, IL-6 STAT3-luciferase reporter, luminescence; 100% = signal with IL-6 EC80 alone; activation (% of control), % at 5.6 µM; AID 871; hit rate 0.91% among 190,000;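 active = activation above the screen-wide mean of compound activation plus 3 SD, cut at about 130% in these data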;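 note: 0% = background luminescence of wells with medium and substrate only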
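Material: human STAT1-deficient U3A cells with stable STAT3-luciferase reporter / Probe or stimulus: IL-6 stimulus at 33 ng/mL final / Schedule: 1 h compound pre-exposure, 6 h IL-6 stimulation, 37 °C / Technique: luminescence / Read-out basis: percent of IL-6-only median luminescence / Control set: IL-6-only high control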
STAT1 inh – inhibitors of IFN-gamma induced STAT1 signaling. inhibition, % at 5.5 µM. NIH 3T3 STAT1-luciferase reporter, luminescence. AID 920. hit rate 0.35% among 200,000;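 active = inhibition above a set limit, the mean inhibition across all tested compounds plus 3 SD, cut at about 34% in these data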;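 note: 0% = IFN-gamma with DMSO and 100% = IFN-gamma with 300 µM nifuroxazide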
APP 5'UTR act – APP 5'UTR luciferase reporter activation; SH-SY5Y APP 5'UTR luciferase reporter, luminescence; zero percent = DMSO vehicle wells; hit rate 1% among 190,000; activation, % at 2 µM;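 active = activation above a set limit, based on mean plus 3 SD of controls, cut at about 140% in these data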
STAT3 inh-2 – confirmation of STAT3 signaling inhibitors; shares compounds with STAT3 inh-1; U3A cells, IL-6 STAT3 luciferase reporter, luminescence; cell line lacks STAT1; inhibition, % at 5.7 µM; hit rate 45% among 1,200; AID 1265;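 active = inhibition above the hit cutoff computed for the primary STAT3 screen, cut at about 44% in these data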;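 note: 0% = IL-6 plus DMSO and 100% = IL-6 plus nifuroxazide control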
NFkB inh 2 – counter-screen for STAT3 inhibitors: NF-kappaB inhibition. shares compounds with STAT3 inh-1. HEK293T NF-kB luciferase reporter, TNF-alpha induced. hit rate 36% among 1,200. inhibition, % at 5.7 µM. AID 1308;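 active = inhibition above the mean of solvent-only control wells plus 3 SD, cutoff set per campaign, cut at about 13% in these data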;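 note: 0% = TNF-alpha with DMSO and 100% = TNF-alpha with MG high control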
STAT1 inh STAT3c – counter-screen for STAT3 inhibitors: STAT1 inhibition | shares compounds with STAT3 inh-1 | hit rate 27% among 1,200 | inhibition, % at 5.7 µM | AID 1317 | NIH 3T3 STAT1-luciferase reporter, IFN-gamma induced, luminescence;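 active = inhibition above the mean plus 3 SD of solvent-only control wells, limit set per screening run, cut at about 16% in these data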;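 note: 0% = DMSO with IFN-gamma and 100% = nifuroxazide control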
* hit, by the source's call; · = no result given.

SMILES	NF-kB neuron act	STAT1 act	STAT3 inh-1	STAT3 act	STAT1 inh	APP 5'UTR act	STAT3 inh-2	NFkB inh 2	STAT1 inh STAT3c
CC(C)COc1ccc(C(=O)Nc2scc(-c3ccc(Cl)cc3Cl)c2C(N)=O)cc1	0.82	101	49*	67	-1	-10	36	11	1
COc1ccc2nc(-c3ccco3)c(-c3ccco3)nc2c1	0.75	99	4	102	1	6	·	·	·
CC1(C)Oc2ccc(NC(=O)C3COc4ccccc4O3)cc2O1 (stereo not drawn)	4.9*	120	64*	46	-22	168*	26	-15	-85
CC1(C)CC(=O)c2sc(NC(=O)c3cccs3)nc2C1	3.4*	103	44*	66	8	118	18	-14	-10
CNc1ccccc1C(C)(C)c1cc(-c2ccc(F)cc2)no1	0.91	102	46*	62	-2	13	51*	11	2
COc1ccc(C(=O)COC(=O)c2ccc(N(C)C)cc2)cc1	1.1	113	7	98	-16	13	·	·	·
CCN(CC)C(=O)c1ccc(S(=O)(=O)N2CCC(c3nc4ccccc4s3)CC2)cc1	0.85	84	67*	46	22	27	51*	11	18*
COc1ccccc1N1CCN(C(=O)CSc2nnc3n2C(C)(C)Cc2ccccc2-3)CC1	0.55	82	57*	52	20	7	53*	14*	19*
CC(=NCCCn1ccnc1)c1c(C)[nH]n(-c2ccc([N+](=O)[O-])cc2)c1=O	1	102	0	101	-3	-5	·	·	·
COc1ccc(NS(=O)(=O)c2ccc(NC(=O)c3ccc(CN4CCOCC4)cc3)cc2)cc1	0.84	81	73*	39	20	-7	66*	16*	14
O=C(Nc1nc2c(s1)CCCC2)c1cccs1	5.7*	146*	58*	52	-50	198*	14	-23	-125
COCc1cc(CN2CCCC2)c(O)c2ncccc12	0.67	92	12	96	9	-20	·	·	·
Clc1ccc(-c2nc(-c3ccccn3)no2)cc1Cl	3	106	71*	45	-7	117	33	14*	-31
Cc1cc(C)c(OCC(O)CN2CCN(c3ccccn3)CC2)c(C)c1 (stereo not drawn)	1	102	4	101	-6	12	·	·	·
Cn1c(=O)n(C)c2cc(NS(=O)(=O)c3ccc4c(c3)CCCC4)ccc21	0.88	84	53*	59	18	-1	41	8	20*
CCN1CCN(C(=S)c2ccc(-c3ccccc3)cc2)CC1	1.1	88	47*	63	11	7	43	4	6
COCCn1c(-c2ccc(Cl)cc2)cnc1SCC(=O)NCCc1ccc(OC)c(OC)c1	0.93	86	4	97	16	8	·	·	·
O=S(=O)(c1ccccc1)c1nc(Nc2cccc(O)c2)sc1Cl	0.8	112	16	93	-13	-1	·	·	·
Clc1ccc(-c2ccnc(-n3cccc3)n2)s1	1.2	98	-26	131	1	13	·	·	·
CC(=O)c1sc(NC(=O)C2COc3ccccc3O2)nc1C (stereo not drawn)	1.5	82	74*	43	20	132	34	-2	-43
COc1ccc(/C=N\n2nnc3ccccc32)cc1	3.1	70	93*	25	31	191*	62*	32*	-14
CN(C)S(=O)(=O)Oc1cccc(C(=O)Nc2ccc(Cl)cc2)c1	5.3*	109	71*	48	-10	141*	56*	-11	-50
COc1ccc(C(=O)Nc2ccc3nc(C)sc3c2)cc1OC	0.97	118	3	99	-20	27	·	·	·
